High-throughput results deposited in PubChem by Johns Hopkins Ion Channel Center.
TRPC4 act = activators of mouse TRPC4 channel | AID 2237 | HEK293 TRPC4beta/mu-opioid, Fluo4 calcium fluorescence; stronger effect = higher value | actives 0.49% (n = 310,000) | B-score at 10 µM | Q9QUQ5;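 active = B-score above 5 SD of library B-scores, and initial fluorescence ratio not above library mean plus 5 SD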;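 also: positive B-score marks a calcium rise read as TRPC4 activation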
Target sequence (Q9QUQ5 whole entry, looked up): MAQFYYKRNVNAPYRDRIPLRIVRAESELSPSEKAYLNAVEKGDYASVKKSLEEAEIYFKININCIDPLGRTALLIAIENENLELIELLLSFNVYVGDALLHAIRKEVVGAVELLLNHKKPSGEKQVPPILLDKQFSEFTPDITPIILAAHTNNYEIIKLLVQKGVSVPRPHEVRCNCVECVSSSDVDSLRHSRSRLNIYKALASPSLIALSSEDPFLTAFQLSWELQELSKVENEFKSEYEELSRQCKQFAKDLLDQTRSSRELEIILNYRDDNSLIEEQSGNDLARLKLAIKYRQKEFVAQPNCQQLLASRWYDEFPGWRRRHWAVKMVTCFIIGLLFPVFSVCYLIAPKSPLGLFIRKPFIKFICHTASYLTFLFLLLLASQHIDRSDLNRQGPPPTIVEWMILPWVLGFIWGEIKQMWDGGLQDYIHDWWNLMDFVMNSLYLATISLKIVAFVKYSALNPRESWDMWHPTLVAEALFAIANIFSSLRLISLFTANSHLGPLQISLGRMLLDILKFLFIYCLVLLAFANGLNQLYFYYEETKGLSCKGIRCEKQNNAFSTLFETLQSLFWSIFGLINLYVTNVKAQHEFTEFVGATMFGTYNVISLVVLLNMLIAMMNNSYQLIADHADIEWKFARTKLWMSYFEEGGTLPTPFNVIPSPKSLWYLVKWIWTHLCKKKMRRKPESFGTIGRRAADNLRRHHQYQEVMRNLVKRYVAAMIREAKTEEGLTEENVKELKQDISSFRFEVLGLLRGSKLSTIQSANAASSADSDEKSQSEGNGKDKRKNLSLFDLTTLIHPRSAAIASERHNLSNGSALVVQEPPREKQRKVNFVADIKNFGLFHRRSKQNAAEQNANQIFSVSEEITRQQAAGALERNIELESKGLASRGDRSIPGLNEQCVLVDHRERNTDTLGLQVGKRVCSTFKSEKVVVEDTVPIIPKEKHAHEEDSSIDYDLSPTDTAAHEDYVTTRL
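Technique: kinetic Fluo4 calcium fluorescence; Test system: TRPC4beta and mu-opioid receptor HEK293 stable cells; Measure: B-scored integrated calcium fluorescence ratio; Benchmarks: low control buffer alone, high control maximal DAMGO; Schedule: 45 min room-temperature Fluo4 loading, 110 s read.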
TRPC4 PAM = allosteric potentiators of mouse TRPC4 channel; HEK293 TRPC4beta/mu-opioid, DAMGO EC20, Fluo-4 Ca2+ flux; stronger effect = higher value; Q9QUQ5; AID 2227; B-score at 10 µM; actives 0.42% (n = 310,000);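 active = B-score of calcium response area above 5 SD of library B-scores, with initial fluorescence ratio within 5 SD of library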;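 also: B-score of integrated fluorescence ratio over time as area under calcium response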
TRPC6 inhibitor = mouse TRPC6 channel inhibition; HEK293-TRPC6, membrane potential dye, ACh-evoked depolarization; stronger effect = lower value; B-score at 10 µM; actives 1.1% (n = 310,000);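 active = B-score under library mean minus 3 SD, initial fluorescence not abnormally high, positive integrated signal ratio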;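 also: B-score derived from integrated fluorescence ratio over the kinetic read; more negative B-score means stronger inhibition of depolarization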
TRPC6 activator = mouse TRPC6 channel activation. actives 0.13% (n = 310,000). Q61143. B-score at 10 µM. AID 2550. HEK293-TRPC6 membrane potential dye fluorescence; stronger effect = higher value;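 active = B-score of the integrated fluorescence ratio above library mean plus 3 SD, and starting fluorescence ratio within library mean plus 5 SD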;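 also: higher score means more depolarization so channel activation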
TRPC4 block = blocks the mouse TRPC4 cation channel; Q9QUQ5; HEK293 TRPC4beta/mu-opioid, DAMGO-evoked Fluo4 calcium flux; stronger effect = lower value; B-score at 10 µM; actives 0.39% (n = 300,000); AID 2247;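 active = B-score over 3 SD under the library average, no early fluorescence shift, positive overall ratio signal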
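Assay system: TRPC4beta/mu-opioid receptor HEK293 cell line; compound dosing: single concentration per test compound; detection: Fluo4 Ca2+ flux fluorescence; evaluation: per-well B score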
TRPC4 spec 2 = second selectivity test of TRPC6 inhibitors: effect on mouse TRPC4 | HEK293 TRPC4/MOR, membrane potential dye fluorescence; channel activated by saturating DAMGO dose | AID 2776 | actives 42% (n = 920) | shares compounds with TRPC6 inhibitor | inhibition, % at 10 µM;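 active = compounds whose fluorescence signal differed from control wells by over 3 SD, either direction, in both duplicate plates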
TRPC4 spec = mouse TRPC4 off-target activity of TRPC6 inhibitors; actives 61% (n = 920); HEK293 TRPC4/mu-opioid, membrane potential fluorescence; AID 2777; shares compounds with TRPC6 inhibitor; activity change, negative = inhibition, % at 10 µM;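 active = rise or fall in signal beyond 3 SD of buffer-only wells in both replicate plates, either sign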;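 also: integrated kinetic ratio of fluorescence range over baseline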
HEK293 MPD ctr 2-1 = parental HEK293 nonspecific activity of TRPC6 inhibitors, second screen. shares compounds with TRPC6 inhibitor. AID 2779. parental HEK293 membrane potential dye fluorescence; maximal acetylcholine challenge after compound addition. signal change vs control, % at 10 µM. actives 31% (n = 920);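 active = membrane potential signal moving either way by over 3 SD of the maximum-effect control, in both duplicate plates, meaning non-specific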
HEK293 MPD ctr-1 = counter-screen for TRPC6 inhibitors: effect in parental HEK293 cells | shares compounds with TRPC6 inhibitor | actives 60% (n = 920) | membrane potential signal change, % at 10 µM | AID 2780 | parental HEK293 membrane potential dye fluorescence;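 active = membrane potential signal shifting up or down by more than 3 SD of buffer-only wells, on both duplicate plates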
HEK293 MPD ctr-2 = counter-screen for TRPC6 modulators: effect in parental HEK293 cells; shares compounds with TRPC6 inhibitor; membrane potential signal change, % at 10 µM; AID 488924; membrane potential dye fluorescence; actives 51% (n = 2,400);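 active = membrane potential signal moves up or down beyond 5 SD from buffer-only wells, on both duplicate plates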
HEK293 MPD ctr 2-2 = second check of TRPC6 modulator effects in parental HEK293 cells. shares compounds with TRPC6 inhibitor. membrane potential dye fluorescence; after compound, maximal acetylcholine stimulation. inhibition, % at 10 µM. actives 14% (n = 2,400);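 active = membrane potential signal drops by more than 5 SD from the mean control signal, in both duplicate plates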;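 also: plate controls were acetylcholine ECmax control wells for no effect and buffer only wells for full effect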
TRPC4/MOR mod = mouse TRPC4 off-target activity of TRPC6 modulators | percent change from control (negative = decrease, positive = increase), % at 10 µM | HEK293 TRPC4/mu-opioid, membrane potential fluorescence | shares compounds with TRPC6 inhibitor | actives 69% (n = 2,400);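 active = membrane potential signal moved up or down beyond 5 SD of buffer control wells, in both duplicate plates, actives on both sides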;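 also: plate controls were assay buffer wells for no effect and DAMGO maximal-effect wells for full effect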
TRPC4 ctr inh 2 = second check of whether TRPC6 modulators also affect mouse TRPC4 | shares compounds with TRPC6 inhibitor | HEK293 TRPC4/mu-opioid, membrane potential dye fluorescence; stimulated with maximal-effect DAMGO | inhibition, % at 10 µM | actives 55% (n = 2,400);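 active = drop in membrane potential signal beyond 5 SD of the control wells in both duplicate plates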;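 also: TRPC4 counter screen for TRPC6 hits run under conditions tuned for TRPC6 not TRPC4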
TRPC6 block conf = confirmation of mouse TRPC6 inhibitors; shares compounds with TRPC6 inhibitor; HEK293-TRPC6, membrane potential dye, ACh-evoked depolarization; actives 43% (n = 3,300); AID 488960; inhibition, % at 10 µM;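 active = fluorescence ratio falls more than 5 SD below the full-stimulation control mean, in both duplicate runs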;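 also: integrated fluorescence ratio of peak minus minimum over baseline after agonist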
TRPC6 act confirm = mouse TRPC6 activator confirmation | HEK293-TRPC6 membrane potential dye fluorescence, FDSS | AID 488961 | activation, % at 10 µM | actives 11% (n = 2,800) | shares compounds with TRPC6 inhibitor;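 active = ratio signal rise beyond 5 SD above unstimulated control wells' mean, seen in both duplicate runs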;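 also: plate controls were buffer EC0 wells for no effect and acetylcholine ECmax response for full effect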
Active calls of the source: *; i = inactive; x = no result shown. Most compounds without a hit are left out; they make up all but 2.3% or so of the library.

SMILES | TRPC4 act | TRPC4 PAM | TRPC6 inhibitor | TRPC6 activator | TRPC4 block | HEK293 MPD ctr-2 | HEK293 MPD ctr 2-2 | TRPC4/MOR mod | TRPC4 ctr inh 2 | TRPC6 block conf | TRPC6 act confirm | others
CN1CCN(NC(=O)CN2C(=O)/C(=C/c3ccccc3Cl)SC2=S)CC1 | i | i | -8.3* | i | i | x | x | x | x | 61%* | i | TRPC4 spec 2=64%*;TRPC4 spec=i;HEK293 MPD ctr 2-1=i;HEK293 MPD ctr-1=-130%*
CS(=O)(=O)N(CC(=O)NCc1ccccc1Cl)C1CCCCC1 | i | i | -6.5* | i | i | 134%* | i | 22%* | i | i | x
CN(C)CCNc1nc(-c2ccco2)c2c(c1C#N)CC(C)(C)OC2 | i | i | -9.7* | i | i | -396%* | 78%* | -65%* | 76%* | 77%* | i
N=c1c(C(=O)NC2CCCCC2)cc2c(=O)n3ccccc3nc2n1Cc1ccco1 | i | i | i | i | i | x | x | x | x | x | x
CC(=O)/C=C(\C)N=Nc1c(O)[nH]c2ccccc12 | i | i | i | i | i | x | x | x | x | x | x
CCN(CC)CCCNc1nc2ccccc2c2nc(-c3ccncc3)nn12 | i | i | -7.2* | i | i | x | x | x | x | 69%* | i | TRPC4 spec 2=61%*;TRPC4 spec=-23%*;HEK293 MPD ctr 2-1=-0.5%*;HEK293 MPD ctr-1=-316%*
CC(=O)c1ccc(Nc2nc(=O)c3cccnc3s2)cc1 | i | i | -5.8* | i | i | -176%* | i | -33%* | i | i | i
Cn1ccc(CC(=O)N2CCC(N3CCC(C(=O)N4CCCC4)CC3)CC2)c1 | i | i | i | i | i | x | x | x | x | x | x
COc1ccc(/C=C/c2cc(C(F)(F)F)[nH]c(=O)n2)cc1OC | i | i | -5.9* | i | i | -180%* | i | -34%* | i | i | i
COc1ccc(S(=O)(=O)Nc2ccc(F)c(F)c2)cc1C(=O)N1CCOCC1 | i | i | i | i | i | x | x | x | x | x | x
COc1cc(/C=N/NC(=O)CNC(=O)c2ccccc2)ccc1OC(=O)c1cccs1 | i | i | -7.6* | 13* | i | i | i | i | i | i | 82%*
Cc1ccc(Nc2c(-c3ccccc3O)nc3cnccn23)cc1 | i | i | -6.6* | i | i | i | i | -11%* | 68%* | i | i
